# Compounds with a hit are over-represented: about 3.5% of the library has one in this group of screens.
# RGS4 inh – RGS4 inhibitors, primary screen, cell-based, HEK293 M3R inducible RGS4, calcium flux. Fluo-4 calcium flux; active compounds read high; triggered by carbachol at its EC20. B-score at 10 µM. 0.45% of 310,000 active. AID 463165, 2010;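 active means B-score, a plate-corrected calcium signal, over three deviations above library mean, with baseline fluorescence within five deviations of library mean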;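 further: RGS4 expression induced by doxycycline in cells with stable M3 receptor; B-score is computed from the integrated fluorescence ratio over baseline after carbachol; higher B-score means a larger calcium signal and so more RGS4 inhibition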
# Target sequence (P49798 whole entry, looked up): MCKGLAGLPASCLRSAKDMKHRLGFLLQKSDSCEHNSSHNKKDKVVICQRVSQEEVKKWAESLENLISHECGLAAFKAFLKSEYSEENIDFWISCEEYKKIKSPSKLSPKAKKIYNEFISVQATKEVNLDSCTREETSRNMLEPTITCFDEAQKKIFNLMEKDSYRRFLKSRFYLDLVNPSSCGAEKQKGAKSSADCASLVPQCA
# MrgX1 ag – agonists of human MrgX1 receptor, primary screen, HEK293 cells, Fluo-4 calcium flux; Mas-related G-protein coupled receptor member X1 (Homo sapiens), Q96LB2; AID 588627, 2011; B-score at 10 µM; 0.44% of 310,000 active; Fluo-4 calcium fluorescence, agonist mode; active compounds read high;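 active means calcium response B-score plate-corrected fluorescence ratio at least 3 library SD, with starting fluorescence B-score inside 5 SD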
# Target sequence (Q96LB2 whole entry, looked up): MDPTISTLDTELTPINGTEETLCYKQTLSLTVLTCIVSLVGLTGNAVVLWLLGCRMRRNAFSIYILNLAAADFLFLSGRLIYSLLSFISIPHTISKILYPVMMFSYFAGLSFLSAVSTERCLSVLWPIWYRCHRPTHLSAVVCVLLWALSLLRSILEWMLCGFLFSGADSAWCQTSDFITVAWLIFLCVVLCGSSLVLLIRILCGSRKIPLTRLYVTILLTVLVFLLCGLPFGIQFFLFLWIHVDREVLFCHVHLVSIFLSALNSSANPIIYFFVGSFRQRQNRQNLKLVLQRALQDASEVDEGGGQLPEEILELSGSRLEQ
#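 times = overnight plating, then 30 min 37 °C plus 30 min room-temperature dye loading | assay system = stable human MrgX1 HEK293 cell line | input = fifteen thousand cells per well | signal = kinetic calcium dye fluorescence, Fluo-4 NW | dosing = compound delivered in addition one of three | read-out = B-scored fluorescence response ratio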
# MrgX1 PAM – positive allosteric modulators of MrgX1, primary screen, HEK293 cells, Fluo-4 calcium flux | FDSS; active compounds read high | B-score at 10 µM | 0.63% of 310,000 active | Mas-related G-protein coupled receptor member X1 (Homo sapiens), Q96LB2;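 active means plate-corrected calcium response at least 3 library SD above typical, normal starting fluorescence, not activating the receptor alone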;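 further: compound read alongside a low EC10 to EC30 dose of BAM8-22 agonist; peak minus trough fluorescence over baseline measured at the second addition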
# RGS4 act – RGS4 potentiators or activators, primary screen, cell-based, HEK293 M3R inducible RGS4, calcium flux; carbachol calcium flux Fluo4; active compounds read low; B-score at 10 µM; 0.92% of 310,000 active; AID 463111, 2010;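 active means B-score of the integrated calcium signal more than 4 SD below the library mean, with starting fluorescence not abnormally high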;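 further: negative B-score means reduced calcium response which marks RGS4 activation or potentiation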
#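 Assay system: Inducible-RGS4 HEK293 cells carrying M3 receptor | Schedule: Compound preincubation 20 min at room temperature before agonist | Signal: Kinetic calcium fluorescence imaging with Fluo4-AM dye, 2 µM | Read-out basis: B score from integrated fluorescence ratio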
# MrgX1 antagonist – antagonists of human MrgX1 receptor, primary screen, HEK293 cells, Fluo-4 calcium flux; Mas-related G-protein coupled receptor member X1 (Homo sapiens), Q96LB2; BAM8-22 antagonism; active compounds read low; B-score at 10 µM; 1.3% of 310,000 active; AID 588676, 2011;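 active means calcium-response B-score plate-corrected more than 3 library SD below zero, starting fluorescence within 5 deviations, no agonist response on first addition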;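 further: peak minus trough fluorescence over baseline after final BAM8-22 challenge near maximal dose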
# RGS4 inh valid – enhanced carbachol calcium response, M3R/RGS4 cells, RGS4 inhibitor project, cell-based, validation screen, HEK293 M3R/RGS4, calcium flux; carbachol calcium Fluo-4 fluorescence; carbachol added at its EC20; 0 = buffer wells, 100 = carbachol control; AID 492999, 2010; shares compounds with RGS4 inh; 65% of 1,700 active; calcium response, % at 10 µM;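 active means duplicate-averaged calcium response above the buffer-only control mean plus 5 SD of those controls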;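 further: integrated fluorescence ratio F max minus min over baseline F0; higher response in RGS4-induced cells means RGS4 inhibition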
# RGS4 uninduced – carbachol calcium response in non-induced M3R cells, confirmation, counter-screen for RGS4 inhibitor project, cell-based, HEK293 M3R; shares compounds with RGS4 inh; activity (percent), % at 10 µM; AID 493000, 2010; carbachol calcium Fluo-4; submaximal (EC20) carbachol stimulus; buffer wells 0%, carbachol control wells 100%; 20% of 1,900 active; call rule not given here;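 further: RGS4 induction absent so cells express M3R without RGS4; higher means more calcium signal and flags a non-specific hit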
# RGS4 inh ctr2 – second RGS4 inhibitor counter-screen in uninduced cells lacking carbachol | shares compounds with RGS4 inh | HEK293 M3R/RGS4 non-induced, Fluo-4 calcium, no carbachol; normalised: buffer wells 0%, carbachol wells 100% | calcium response (agonist-mode artifact), % at 10 µM | 22% of 1,900 active;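 active means duplicate-averaged calcium rise in uninduced cells above buffer wells' mean plus 5 SD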
# An asterisk follows results filed as active; i = inactive; / = not tested or not shown.
SMILES,RGS4 inh,MrgX1 ag,MrgX1 PAM,RGS4 act,MrgX1 antagonist,RGS4 inh valid,RGS4 uninduced,RGS4 inh ctr2
O=c1c(C/C=C/c2ccccc2)c(O)ccn1CCc1c[nH]c2ccccc12,5.74*,i,i,i,i,12.5%*,29.5%*,i
Cc1c(-c2ccccc2)oc2c(C(=O)OCC(=O)Nc3ccc(F)cc3)cccc2c1=O,i,i,i,i,i,/,/,/
Cc1cc(C(=O)N/N=C/c2ccc(N(C)C)o2)cs1,8.7*,i,i,i,i,i,i,i
O=C1NC(c2ccc(-c3ccccc3[N+](=O)[O-])o2)C(C(=O)c2ccc(F)cc2)C(O)(C(F)(F)F)N1 (configuration not stated),i,i,i,i,i,/,31.5%*,7.5%*
CCC(C)(C)c1nnc(NC(=O)C2CC(=O)N(CCc3ccc(F)cc3)C2)s1 (configuration not stated),i,i,i,i,i,/,/,/
Cc1csc(=O)n1CCC(=O)OCC(=O)NCc1ccc(F)cc1,i,i,i,i,i,/,/,/
CCOc1ccc(N(CC(=O)Nc2cc(Cl)ccc2C)S(C)(=O)=O)cc1,i,i,i,i,i,/,/,/
CCOC(=O)c1c(NC(=O)C(=O)N/N=C/c2ccc(O)c(OC)c2)sc2c1CCCCC2,12.1*,i,i,i,i,37.0%*,53.5%*,18.5%*
Cc1ccc(C(C2=C(O)CC(C)(C)CC2=O)C2C(=O)CC(C)(C)CC2=O)o1 (configuration not stated),9.3*,i,i,i,i,16.0%*,i,i
CC1(C)OC(=O)C(=CNCCc2ccc(O)cc2)C(=O)O1,5.66*,i,i,i,i,i,i,i
O=C(c1ccncc1)c1ccc(N2CCN(C3CC(=O)N(Cc4ccccc4)C3=O)CC2)cc1 (configuration not stated),i,i,i,i,i,/,/,/
COc1ccc2nc(N)sc2c1,i,i,i,i,i,/,/,/
COc1ccc(N2CCN(Cc3nc(N)nc(Nc4ccc(C)c(Cl)c4)n3)CC2)cc1,i,i,i,i,i,i,i,i
CCCc1ccc2oc(C(=O)N3CCN(C4CCS(=O)(=O)C4)CC3)c(C)c2c1 (configuration not stated),i,i,i,i,i,/,/,/
CC(=O)N1CCCN(Cc2cn(-c3ccc(C)cc3)nc2-c2ccc(F)cc2)CC1,i,i,i,i,i,/,/,/
Cc1ccc([N+](=O)[O-])cc1N(CC(=O)Nc1ccc(S(=O)(=O)Nc2cccc(C(F)(F)F)c2)cc1)S(C)(=O)=O,7.24*,i,i,i,i,22.0%*,i,i
COc1cc(NC(=O)c2sc(C)nc2C)c(OC)cc1NC(=O)c1ccccc1,i,i,i,i,i,/,/,/
COc1ccc(-c2n[nH]c(C)c2-c2ccc(Cl)cc2)c(O)c1,i,i,i,i,i,/,/,/
Cc1cccn2c(=O)c(C=NCCO)c(Nc3ccc(Cl)cc3)nc12,7.53*,i,i,i,i,11.5%*,i,i
COc1ccc(N2C(=O)C(Cl)=C(NCc3ccccc3)C2=O)cc1,i,i,i,i,i,/,/,/
COc1cc2c(cc1OC)-c1cc(Nc3ccc(N(C)C)cc3)nc(=O)n1CC2,5.56*,i,i,i,i,7.0%*,36.0%*,i
O=C(CSc1nc2ccccc2[nH]1)Nc1nc(-c2ccc(Br)cc2)cs1,6.61*,i,i,i,i,6.0%*,i,i
O=C(CSc1nc(=O)n(Cc2ccccn2)c2c1CCC2)Nc1ccc(F)cc1F,i,i,i,i,i,/,/,/
O=C(Nc1ccncc1)Nc1ccncc1,i,i,i,i,i,/,/,/
CCNC(=O)CC1C(=O)N(c2ccc(C)cc2)C(=O)N1CCC(C)C (configuration not stated),i,i,i,i,i,/,/,/
SMILES,RGS4 inh,MrgX1 ag,MrgX1 PAM,RGS4 act,MrgX1 antagonist,RGS4 inh valid,RGS4 uninduced,RGS4 inh ctr2
CCCCCc1cc(O)c2c(C)cc(=O)oc2c1,i,i,i,i,i,/,/,/
CCOC(=O)c1sc(NC(=O)C(C)C)c(C#N)c1C,i,i,i,i,i,/,/,/
COC1=C(Nc2ccc(O)cc2)C(=O)c2ccccc2C1=O,i,i,i,i,i,/,/,/
CCCn1c(C(C)Nc2nc(-c3ccc(Cl)c([N+](=O)[O-])c3)cs2)nc2ccccc21 (configuration not stated),8.01*,i,i,i,i,16.5%*,i,i
Cc1noc(NS(=O)(=O)c2ccc(N/C=C\C(=O)c3ccc(F)cc3)cc2)c1C,i,i,i,i,i,/,36.5%*,i
Cc1ccccc1-c1cc(C(=O)N2CCCC2)c2ccccc2n1,i,i,i,i,i,/,/,/
Cc1ccc(/C=C2/NC(=O)N(Cc3ccccc3)C2=O)o1,5.04*,i,i,i,i,i,i,35.5%*
CC1CC(C)CN(S(=O)(=O)c2ccccc2[N+](=O)[O-])C1 (configuration not stated),i,i,i,i,i,/,/,/
CCOc1cc(/C=C\[N+](=O)[O-])ccc1OCC(=O)N1CCOCC1,28.4*,i,i,i,i,43.0%*,31.5%*,12.0%*
Cc1ccc(C(=O)N/C(=C\c2ccc(Br)cc2)c2nc(=S)[nH][nH]2)cc1,i,i,i,i,i,/,i,11.0%*
O=c1[nH]c2cc3c(cc2cc1CN(Cc1cccs1)Cc1nnnn1Cc1ccco1)OCCO3,6.95*,i,i,i,i,i,i,i
Cc1ccccc1OCC(=O)Nc1ccc2c(c1)Cc1ccccc1-2,i,i,i,i,i,/,/,/
